Assay results published in paper PMC3357394 (Organic & biomolecular chemistry, 2011).

Legend:
[1] = molecular target: T1, recombinant CD38 (Homo sapiens, UniProt P28907); test: Inhibition of the NADase; format: biochemical; settings: for inhibitory activity against CD38 NADase (in words): recombinant CD38
T1 sequence (P28907 45-300): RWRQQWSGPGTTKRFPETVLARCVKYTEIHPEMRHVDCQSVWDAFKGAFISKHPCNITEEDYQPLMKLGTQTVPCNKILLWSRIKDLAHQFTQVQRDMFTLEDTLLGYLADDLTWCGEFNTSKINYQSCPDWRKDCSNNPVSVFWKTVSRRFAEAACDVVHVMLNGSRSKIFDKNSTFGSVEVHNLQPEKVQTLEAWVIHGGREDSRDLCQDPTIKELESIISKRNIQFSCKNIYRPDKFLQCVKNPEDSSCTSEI

[2] = test system: phenylephrine-induced contraction in rat aortic ring preparations with intact endothelium; settings: Phe (1 μM)-contracted endothelium-intact rat aortic rings, 30-300 μM
Procedure, shortened: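 Endothelium-intact 3 mm thoracic aortic rings from male Sprague-Dawley rats (250–300 g) were held isometrically at 15 mN in Krebs solution (37°, 95% O2-5% CO2, pH≈7.4) and checked with 0.3 μM Phe then 1 μM ACh. After 60 min equilibration, rings were precontracted with 1 μM Phe and given cumulative water-dissolved test compound (30–300 μM). pD2 came from nonlinear fits of individual curves; mean±SEM, 3–5 rats/group.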

[3] = molecular target: NAD+ glycohydrolase activity of CD38; settings: competitive inhibitor of NAD+ glycohydrolase activity of CD38; cited from earlier work
[4] = molecular target: CD38; settings: inhibitors of CD38; cited from earlier work
[5] = test system: PC12 cells; settings: cited from earlier work

Compound	IC50 [1] [mM]	inhibitory activity against CD38 NADase (in words) [1]	also measured
NC(=O)c1c[n+](COCCOc2ccc(Oc3ccccc3)cc2)ccc1N.[Cl-] [Compound 14, 1-{[2-(4-phenoxy-phenoxy)ethoxy]methyl}-3-(aminocarbonyl)-4-amino-pyridiniu m chloride]	4.8	weak inhibitory activities	–
NC(=O)c1ccc[n+](COCCCCOC[n+]2cccc(C(N)=O)c2)c1.[Cl-].[Cl-] [Compound 9, 1,4-dimethoxy-butylene-bis-N,N′-3-(aminocarbonyl)-pyridinium dichloride]	–	–	vascular relaxing effect (in words) [2]: no such vascular relaxing effect
NC(=O)c1ccc[n+](COCCOc2ccc(Oc3ccccc3)cc2)c1.[Cl-] [Compound 4, 1-{[2-(4-phenoxy-phenoxy)ethoxy]methyl}-3-(aminocarbonyl)-pyridinium chloride]	3.42	weak inhibitory activities	vascular relaxing effect (in words) [2]: concentration-dependent relaxation
NC(=O)c1ccc[n+]([C@@H]2C[C@H](COP(=O)([O-])OP(=O)(O)OC[C@H]3O[C@@H](n4cnc5c(N)ncnc54)[C@H](O)[C@@H]3O)[C@@H](O)[C@H]2O)c1 [carba-NAD^+, dinucleotide carbanicotinamide adenine dinucleotide]	–	–	IC50 [3]: ~100 µM
NC(=O)c1ccc[n+]([C@@H]2O[C@H](COP(=O)(O)O)C(O)C2F)c1 (stereo partly drawn) [ara-F NMN]	–	–	Ki [4]: nano-molar range
COc1ccc(OCCOC[n+]2cccc(C(N)=O)c2)cc1.[Cl-] [Compound 3, 1-{[2-(4-methoxy-phenoxy)ethoxy]methyl}-3-(aminocarbonyl)-pyridinium chloride]	11.4	weak inhibitory activities	–
NC(=O)c1ccc[n+](COCCOc2ccc([N+](=O)[O-])cc2)c1.[Cl-] [Compound 5, 1-{[2-(4-nitro-phenoxy)ethoxy]methyl}-3-(aminocarbonyl)-pyridinium chloride]	5.65	weak inhibitory activities	–
NC(=O)c1ccc[n+](COC/C=C/COc2cccc3cccnc23)c1.[Cl-] [Compound 12, (E)-1-{[4-(8′-quinolyloxy)but-2-enyloxy]methyl}-3-(aminocarbonyl)-pyridinium chloride]	–	weak inhibitory activities	–
NC(=O)c1ccc[n+](COCCOc2cccc(C(F)(F)F)c2)c1.[Cl-] [Compound 6, 1-{[2-(3-trifluoromethyl-phenoxy)ethoxy]methyl}-3-(aminocarbonyl)-pyridinium chloride]	–	no affinity for CD38	–
NC(=O)c1ccc2c(ccc[n+]2COCCOc2ccc(Oc3ccccc3)cc2)c1.[Cl-] [Compound 13, 1-{[2-(4-phenoxy-phenoxy)ethoxy]methyl}-6-(aminocarbonyl)-quinolinium chloride]	2.12	weak inhibitory activities	–
NC(=O)c1ccc[n+](COCCOc2cccc3cccnc23)c1.[Cl-] [Compound 7, 1-{[2-(8′-quinolyloxy)ethoxy]methyl}-3-(aminocarbonyl)-pyridinium chloride]	–	weak inhibitory activities	inhibition of acetylcholine (Ach)-induced Ca2+ increase (in words) [5]: significantly inhibited
